Assay results published in ChEMBL document CHEMBL1140548, “Synthesis, antibacterial activity, and quantitative structure-activity relationships of new (Z)-2-(nitroimidazolylmethylene)-3(2H)-benzofuranone derivatives” (2007).
Converted amounts (≈) assume the structure as drawn.

Columns and labels:
Type in all cases: functional
[1] = system: Bacillus subtilis; test: Antimicrobial activity against Bacillus subtilis ATCC 6633
Method in brief: (§1)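 Agar-dilution assay run in vitro on a panel of Gram-positive and Gram-negative bacteria, with amoxicillin as the reference drug. The MIC was taken as the minimal inhibitory concentration.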

[2] = system: Staphylococcus aureus; test: Antimicrobial activity against methicillin-resistant Staphylococcus aureus isolate
Method in brief: (§2)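 In vitro conventional agar-dilution assay against a panel of Gram-positive and Gram-negative bacteria. Read-out is the minimal inhibitory concentration (MIC), with amoxicillin as the reference drug.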

[3] = system: Klebsiella pneumoniae; test: Antimicrobial activity against Klebsiella pneumoniae ATCC 10031; method in brief: as §1
[4] = system: Staphylococcus epidermidis; test: Antimicrobial activity against Staphylococcus epidermidis ATCC 12228; method in brief: as §1
[5] = system: Staphylococcus aureus; test: Antimicrobial activity against Staphylococcus aureus ATCC 6538p; method in brief: as §1
[6] = system: Bacillus subtilis; test: Antimicrobial activity against Bacillus subtilis ATCC 6633 in presence of 0.1% butylated hydroxytoluene
[7] = system: Staphylococcus aureus; test: Antimicrobial activity against methicillin-resistant Staphylococcus aureus isolate in presence of 0.1% butylated hydroxytoluene; method in brief: as §2
[8] = system: Staphylococcus aureus; test: Antimicrobial activity against Staphylococcus aureus ATCC 6538p in presence of 0.1% butylated hydroxytoluene; method in brief: as §2
[9] = system: Staphylococcus epidermidis; test: Antimicrobial activity against Staphylococcus epidermidis ATCC 12228 in presence of 0.1% butylated hydroxytoluene
[10] = system: Klebsiella pneumoniae; test: Antimicrobial activity against Klebsiella pneumoniae ATCC 10031 in presence of 0.1% butylated hydroxytoluene

| SMILES | MIC [1] [µg/mL] | MIC [2] [µg/mL] | MIC [3] [µg/mL] | MIC [4] [µg/mL] | MIC [5] [µg/mL] | MIC [6] [µg/mL] | MIC [7] [µg/mL] | MIC [8] [µg/mL] | MIC [9] [µg/mL] | MIC [10] [µg/mL] |
| --- | --- | --- | --- | --- | --- | --- | --- | --- | --- | --- |
| Cc1cccc2c1O/C(=C\c1ncc([N+](=O)[O-])n1C)C2=O | 1.56 (≈ 5.47 µM) | 3.12 (≈ 11 µM) | 0.39 (≈ 1.37 µM) | 1.56 (≈ 5.47 µM) | 3.12 (≈ 11 µM) |  |  |  |  |  |
| Cn1cnc([N+](=O)[O-])c1/C=C1\Oc2ccc(Br)cc2C1=O | > 100 | > 100 | > 100 | > 100 | > 100 |  |  |  |  |  |
| CC1(C)S[C@@H]2[C@H](NC(=O)[C@H](N)c3ccc(O)cc3)C(=O)N2[C@H]1C(=O)O [AMOXICILLIN] | 12.5 (≈ 34.2 µM) | 12.5 (≈ 34.2 µM) | > 100 | 0.195 (≈ 0.534 µM) | 0.195 (≈ 0.534 µM) |  |  |  |  |  |
| Cn1c([N+](=O)[O-])cnc1/C=C1\Oc2ccccc2C1=O | 0.78 (≈ 2.88 µM) | 6.25 (≈ 23 µM) | 0.39 (≈ 1.44 µM) | 3.12 (≈ 11.5 µM) | 3.12 (≈ 11.5 µM) |  |  |  |  |  |
| Cc1ccc2c(c1)O/C(=C\c1ncc([N+](=O)[O-])n1C)C2=O | 0.78 (≈ 2.73 µM) | 1.56 (≈ 5.47 µM) | 0.39 (≈ 1.37 µM) | 1.56 (≈ 5.47 µM) | 3.12 (≈ 11 µM) |  |  |  |  |  |
| COc1ccc2c(c1)O/C(=C\c1ncc([N+](=O)[O-])n1C)C2=O | 0.78 (≈ 2.59 µM) | 1.56 (≈ 5.18 µM) | 0.39 (≈ 1.29 µM) | 1.56 (≈ 5.18 µM) | 1.56 (≈ 5.18 µM) |  |  |  |  |  |
| Cc1ccc2c(c1)C(=O)/C(=C/c1ncc([N+](=O)[O-])n1C)O2 | 1.56 (≈ 5.47 µM) | 3.12 (≈ 11 µM) | 0.39 (≈ 1.37 µM) | 3.12 (≈ 11 µM) | 3.12 (≈ 11 µM) |  |  |  |  |  |
| Cn1c([N+](=O)[O-])cnc1/C=C1\Oc2c(Cl)cccc2C1=O | 3.12 (≈ 10.2 µM) | 3.12 (≈ 10.2 µM) | 1.56 (≈ 5.1 µM) | 3.12 (≈ 10.2 µM) | 3.12 (≈ 10.2 µM) |  |  |  |  |  |
| Cn1c([N+](=O)[O-])cnc1C=C1C(=O)c2ccccc2C1=O | 50 (≈ 177 µM) | 100 (≈ 353 µM) | > 100 | 50 (≈ 177 µM) | 100 (≈ 353 µM) |  |  |  |  |  |
| Cn1cnc([N+](=O)[O-])c1/C=C1\Oc2ccccc2C1=O | > 100 | > 100 | > 100 | > 100 | > 100 |  |  |  |  |  |
| Cn1c([N+](=O)[O-])cnc1/C=C1\Oc2cc(O)cc(O)c2C1=O |  |  |  |  |  | 50 | > 100 | > 100 | 50 | > 100 |
| Cn1c([N+](=O)[O-])cnc1/C=C1\Oc2ccc(Br)cc2C1=O | > 100 | > 100 | 3.12 (≈ 8.93 µM) | > 100 | > 100 |  |  |  |  |  |
| Cn1cnc([N+](=O)[O-])c1/C=C1\Oc2c(Cl)cccc2C1=O | > 100 | > 100 | > 100 | > 100 | > 100 |  |  |  |  |  |
| Cn1c([N+](=O)[O-])cnc1/C=C1\Oc2cc(O)ccc2C1=O |  |  |  |  |  | 6.25 | 12.5 | 12.5 | 6.25 | 3.12 |
| Cn1c([N+](=O)[O-])cnc1/C=C1\Oc2ccc([N+](=O)[O-])cc2C1=O | 12.5 (≈ 39.5 µM) | 12.5 (≈ 39.5 µM) | 6.25 (≈ 19.8 µM) | 6.25 (≈ 19.8 µM) | 12.5 (≈ 39.5 µM) |  |  |  |  |  |
| COc1ccc2c(c1OC)O/C(=C\c1ncc([N+](=O)[O-])n1C)C2=O | 0.39 (≈ 1.18 µM) | 0.78 (≈ 2.35 µM) | 0.2 (≈ 0.604 µM) | 0.39 (≈ 1.18 µM) | 0.78 (≈ 2.35 µM) |  |  |  |  |  |

| SMILES | MIC [1] [µg/mL] | MIC [2] [µg/mL] | MIC [3] [µg/mL] | MIC [4] [µg/mL] | MIC [5] [µg/mL] | MIC [6] [µg/mL] | MIC [7] [µg/mL] | MIC [8] [µg/mL] | MIC [9] [µg/mL] | MIC [10] [µg/mL] |
| --- | --- | --- | --- | --- | --- | --- | --- | --- | --- | --- |
| COc1cccc2c1O/C(=C\c1c([N+](=O)[O-])ncn1C)C2=O | > 100 | > 100 | > 100 | > 100 | > 100 |  |  |  |  |  |
| Cn1c([N+](=O)[O-])cnc1/C=C1\Oc2cc(Cl)ccc2C1=O | 1.56 (≈ 5.1 µM) | > 100 | 0.78 (≈ 2.55 µM) | > 100 | > 100 |  |  |  |  |  |
| Cc1ccc2c(c1)O/C(=C\c1c([N+](=O)[O-])ncn1C)C2=O | > 100 | > 100 | > 100 | > 100 | > 100 |  |  |  |  |  |
| Cn1c([N+](=O)[O-])cnc1/C=C1\Oc2ccc(Cl)cc2C1=O | 1.56 (≈ 5.1 µM) | 3.12 (≈ 10.2 µM) | 0.78 (≈ 2.55 µM) | 3.12 (≈ 10.2 µM) | 3.12 (≈ 10.2 µM) |  |  |  |  |  |
| Cc1ccc2c(c1)C(=O)/C(=C/c1c([N+](=O)[O-])ncn1C)O2 | > 100 | > 100 | > 100 | > 100 | > 100 |  |  |  |  |  |
| Cn1cnc([N+](=O)[O-])c1/C=C1\Oc2cc(Cl)ccc2C1=O | > 100 | > 100 | > 100 | > 100 | > 100 |  |  |  |  |  |
| Cn1c([N+](=O)[O-])cnc1/C=C1\Oc2ccc(I)cc2C1=O | > 100 | > 100 | 50 (≈ 126 µM) | > 100 | > 100 |  |  |  |  |  |
| Cn1cnc([N+](=O)[O-])c1/C=C1\Oc2ccc(I)cc2C1=O | > 100 | > 100 | > 100 | > 100 | > 100 |  |  |  |  |  |
| COc1ccc2c(c1)C(=O)/C(=C/c1ncc([N+](=O)[O-])n1C)O2 | 0.78 (≈ 2.59 µM) | 3.12 (≈ 10.4 µM) | 0.39 (≈ 1.29 µM) | 3.12 (≈ 10.4 µM) | 3.12 (≈ 10.4 µM) |  |  |  |  |  |
| COc1ccc2c(c1)C(=O)/C(=C/c1c([N+](=O)[O-])ncn1C)O2 | > 100 | > 100 | 6.25 (≈ 20.7 µM) | > 100 | > 100 |  |  |  |  |  |
| Cc1cccc2c1O/C(=C\c1c([N+](=O)[O-])ncn1C)C2=O | > 100 | > 100 | > 100 | > 100 | > 100 |  |  |  |  |  |
| COc1cccc2c1O/C(=C\c1ncc([N+](=O)[O-])n1C)C2=O | 0.78 (≈ 2.59 µM) | 0.78 (≈ 2.59 µM) | 0.78 (≈ 2.59 µM) | 0.78 (≈ 2.59 µM) | 0.78 (≈ 2.59 µM) |  |  |  |  |  |
| COc1ccc2c(c1)O/C(=C\c1c([N+](=O)[O-])ncn1C)C2=O | > 100 | > 100 | > 100 | > 100 | > 100 |  |  |  |  |  |
| Cn1c([N+](=O)[O-])cnc1/C=C1\Cc2ccccc2C1=O | > 100 | > 100 | 0.2 (≈ 0.743 µM) | > 100 | > 100 |  |  |  |  |  |
| Cn1cnc([N+](=O)[O-])c1/C=C1\Oc2ccc(Cl)cc2C1=O | > 100 | > 100 | > 100 | > 100 | > 100 |  |  |  |  |  |
| Cn1cnc([N+](=O)[O-])c1/C=C1\Oc2ccc([N+](=O)[O-])cc2C1=O | > 100 | > 100 | > 100 | > 100 | > 100 |  |  |  |  |  |
